This passage reports viability and Ratio results from ChEMBL document CHEMBL2321659, “Design, synthesis, and biological evaluation of indenoisoquinoline rexinoids with chemopreventive potential” (J Med Chem, 2013).

Structures are written as SMILES. Bounds are passed on as bounds.

Tested on in the first series: not listed separately
The series is described as follows: Cytotoxicity against African green monkey COS1 cells assessed as cell survival. As to conditions: chlorocebus aethiops, COS-1 cells; read-out: Activity. Also noted: concentration or dose not given beside the values. Format: cell-based.
Take `CNc1ccc2c3c(n(CCCN)c(=O)c2c1)-c1ccccc1C3=O`: the viability turned out to be 45.9%.
`Cc1cc2c(cc1C1(c3ccc(C(=O)O)cn3)CC1)C(C)(C)CCC2(C)C`: the viability was found to be 84.3%.
On the same count and under the same terms, the figure for `CNCCCn1c2c(c3ccc(N)cc3c1=O)C(=O)c1ccccc1-2` is 53%.

Another series has as its target T1, Retinoic acid receptor RXR-alpha (Homo sapiens) (UniProt P19793).
T1 sequence (whole entry): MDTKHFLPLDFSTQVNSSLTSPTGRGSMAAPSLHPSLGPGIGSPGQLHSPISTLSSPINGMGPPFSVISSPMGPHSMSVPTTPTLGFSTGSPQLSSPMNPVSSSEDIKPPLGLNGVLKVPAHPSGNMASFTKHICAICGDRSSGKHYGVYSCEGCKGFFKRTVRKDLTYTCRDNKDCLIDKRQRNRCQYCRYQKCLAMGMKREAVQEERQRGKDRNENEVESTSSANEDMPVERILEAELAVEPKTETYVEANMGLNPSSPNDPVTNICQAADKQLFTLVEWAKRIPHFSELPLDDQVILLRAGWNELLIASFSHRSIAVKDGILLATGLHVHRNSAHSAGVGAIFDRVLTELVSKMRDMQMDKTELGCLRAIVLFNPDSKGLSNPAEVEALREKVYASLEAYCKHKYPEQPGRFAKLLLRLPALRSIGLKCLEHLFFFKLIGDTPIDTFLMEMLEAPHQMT
The experiment in a line: Activation of human RXRalpha activity expressed in COS1 cells assessed as induction ratio at 50 uM after 12 hrs by RXRE-luciferase reporter gene assay relative to untreated control. Type of series: cell-based. The following applies: COS-1. The method, boiled down:
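COS-1 cells transiently co-transfected per well with 100 ng RXRE-firefly luciferase reporter, 50 ng human RXRα expression vector and 3 ng Renilla luciferase vector using Lipofectamine 2000 for 24 h, then exposed to compound for a further 12 h. Dual-luciferase read-out. Induction ratio taken at 50 µM test concentration.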
As for `Nc1ccc2c3c(n(CCCO)c(=O)c2c1)-c1ccccc1C3O` (configuration not stated), the Ratio was below 1.
Still for that read-out and setting: the figure for `COC(=O)C#Cc1ccc2c3c(n(C)c(=O)c2c1)-c1ccccc1C3=O` is below 1; for `[N-]=[N+]=NCCn1c2c(c3ccc([N+](=O)[O-])cc3c1=O)C(=O)c1ccccc1-2` it is below 1.
On the same count and under the same terms, to `COC(=O)c1ccc2c3c(n(CCCN4CCOCC4)c(=O)c2c1)-c1ccccc1C3=O` belongs below 1.
Still for that read-out and setting: to `COC(=O)CC(=O)Nc1ccc2c3c(n(C)c(=O)c2c1)-c1ccccc1C3=O` belongs below 1.
Turning to `Cn1c2c(c3ccc(C=O)cc3c1=O)C(=O)c1ccccc1-2`, the Ratio is below 1.
Same read-out and setting: to `CCCCn1c2c(c3ccccc3c1=O)C(=O)c1ccccc1-2` belongs below 1; to `CC(=O)Nc1ccc2c3c(n(CCCCl)c(=O)c2c1)-c1ccccc1C3=O`, below 1; to `COC(=O)CCCc1ccc2c3c(n(C)c(=O)c2c1)-c1ccccc1C3=O`, below 1.
On the same count and under the same terms, to `COc1ccc2c(c1)C(=O)c1c-2n(CCCN)c(=O)c2cc(N(C)C)ccc12` belongs below 1; to `NCCCn1c2c(c3ccc(NC(=O)CCCCC(=O)O)cc3c1=O)C(=O)c1ccccc1-2`, below 1; to `CNc1ccc2c3c(n(CCCNC(=O)OC(C)(C)C)c(=O)c2c1)-c1ccccc1C3O` (configuration not stated), below 1.
`CNc1ccc2c3c(n(CCCN)c(=O)c2c1)-c1ccccc1C3O` (configuration not stated): the Ratio is below 1.
Still for that read-out and setting: the figure for `CN(C)CCCn1c2c(c3ccc(C#N)cc3c1=O)C(=O)c1cc3c(cc1-2)OCO3` is below 1; for `COC(=O)C(=O)Nc1ccc2c3c(n(CCCN)c(=O)c2c1)-c1ccccc1C3=O` it is below 1; for `NCCCn1c2c(c3ccc(NC(=O)CCC(=O)O)cc3c1=O)C(=O)c1ccccc1-2` it is below 1.
Same read-out and setting: the figure for `COC(=O)CCCCC(=O)Nc1ccc2c3c(n(C)c(=O)c2c1)-c1ccccc1C3=O` is below 1.
The same measure, in the same setting: the figure for `Cn1c2c(c3ccc(C(=O)O)cc3c1=O)C(=O)c1ccccc1-2` is below 1; for `Cn1c2c(c3ccc(/C=C/C(=O)O)cc3c1=O)C(=O)c1ccccc1-2` it is below 1.
`NCCCn1c2c(c3ccc(NC(=O)CCCC(=O)O)cc3c1=O)C(=O)c1ccccc1-2`: the Ratio was below 1.
The same measure, in the same setting: to `COC(=O)C(=O)Nc1ccc2c3c(n(C)c(=O)c2c1)-c1ccccc1C3=O` belongs below 1; to `NCCCn1c2c(c3ccc(NC(=O)C(=O)O)cc3c1=O)C(=O)c1ccccc1-2`, below 1.
Same read-out and setting: the figure for `COC(=O)CCC(=O)Nc1ccc2c3c(n(C)c(=O)c2c1)-c1ccccc1C3=O` is below 1.
Same read-out and setting: the figure for `O=C1c2ccccc2-c2c1c1ccc([N+](=O)[O-])cc1c(=O)n2CCCO` is below 1.
As to `COCCCn1c2c(c3ccc([N+](=O)[O-])cc3c1=O)C(=O)c1ccccc1-2`, the Ratio was below 1.
Still for that read-out and setting: the figure for `O=C(O)CCn1c2c(c3ccccc3c1=O)C(=O)c1ccccc1-2` is below 1; for `CNCCCn1c2c(c3ccc(N)cc3c1=O)C(O)c1ccccc1-2` (configuration not stated) it is below 1; for `COC(=O)CCCCC(=O)Nc1ccc2c3c(n(CCCN)c(=O)c2c1)-c1ccccc1C3=O` it is below 1.
The same measure, in the same setting: the figure for `Cn1c2c(c3ccc(NC(=O)CC(=O)O)cc3c1=O)C(=O)c1ccccc1-2` is below 1; for `Nc1ccc2c3c(n(CCCO)c(=O)c2c1)-c1ccccc1C3=O` it is below 1.
With `Cn1c2c(c3ccc(C#N)cc3c1=O)C(=O)c1ccccc1-2`, the Ratio was below 1.
On the same count and under the same terms, to `O=CCCn1c2c(c3ccc([N+](=O)[O-])cc3c1=O)C(=O)c1ccccc1-2` belongs below 1; to `O=C1c2ccccc2-c2c1c1ccc(Br)cc1c(=O)n2CCCO`, below 1; to `CC(C)(C)OC(=O)NCCCn1c2c(c3ccc(N)cc3c1=O)C(=O)c1ccccc1-2`, below 1.
Turning to `Cn1c2c(c3ccc(Cl)cc3c1=O)C(=O)c1ccccc1-2`, the Ratio was below 1.
Still for that read-out and setting: the figure for `O=C1c2ccccc2-c2c1c1ccc([N+](=O)[O-])cc1c(=O)n2CCCBr` is below 1.
Take `COC(=O)Cc1ccc2c3c(n(C)c(=O)c2c1)-c1ccccc1C3=O`: the Ratio was below 1.
Take `CCOC(=O)CNc1ccc2c3c(n(C)c(=O)c2c1)-c1ccccc1C3=O`: the Ratio is below 1.
With `CC(C)(C)OC(=O)NCCCn1c2c(c3ccc([N+](=O)[O-])cc3c1=O)C(=O)c1ccccc1-2`, the Ratio was below 1.
Take `Nc1ccc2c3c(n(CCCCl)c(=O)c2c1)-c1ccccc1C3=O`: the Ratio was below 1.
Take `Cn1c2c(c3ccc(NC(=O)C(=O)O)cc3c1=O)C(=O)c1ccccc1-2`: the Ratio was below 1.
On the same count and under the same terms, to `O=C1c2ccccc2-c2c1c1ccc(Br)cc1c(=O)n2CCCn1ccnc1` belongs below 1.
The same measure, in the same setting: to `Cn1c2c(c3ccc(I)cc3c1=O)C(=O)c1ccccc1-2` belongs below 1.
On the same count and under the same terms, to `O=C1c2ccccc2-c2c1c1ccc([N+](=O)[O-])cc1c(=O)n2CCCCO` belongs below 1; to `COC(=O)c1ccc2c3c(n(CCCn4ccnc4)c(=O)c2c1)-c1ccccc1C3=O`, below 1; to `NCCCn1c2c(c3ccc(N)cc3c1=O)C(O)c1ccccc1-2` (configuration not stated), below 1.
For `COC(CCn1c2c(c3ccc([N+](=O)[O-])cc3c1=O)C(=O)c1ccccc1-2)OC`, the Ratio was below 1.
On the same count and under the same terms, the figure for `Cn1c2c(c3ccc(/C=C/C#N)cc3c1=O)C(=O)c1ccccc1-2` is below 1; for `Cn1c2c(c3ccc(CC(=O)O)cc3c1=O)C(=O)c1ccccc1-2` it is below 1.
Still for that read-out and setting: to `COC(=O)CCCC(=O)Nc1ccc2c3c(n(CCCN)c(=O)c2c1)-c1ccccc1C3=O` belongs below 1; to `COC(=O)/C=C/c1ccc2c3c(n(C)c(=O)c2c1)-c1ccccc1C3=O`, below 1; to `Cn1c2c(c3ccc(Br)cc3c1=O)C(=O)c1ccccc1-2`, below 1.
Same read-out and setting: to `COCCCn1c2c(c3ccccc3c1=O)C(=O)c1ccccc1-2` belongs below 1; to `N#Cc1ccc2c3c(n(CCCn4ccnc4)c(=O)c2c1)-c1ccccc1C3=O`, below 1.
`CC(=O)Nc1ccc2c3c(n(CCCO)c(=O)c2c1)-c1ccccc1C3=O`: the Ratio was below 1.
On the same count and under the same terms, to `Cn1c2c(c3ccc(CCCC(=O)O)cc3c1=O)C(=O)c1ccccc1-2` belongs below 1.
Turning to `O=C(O)CCn1c2c(c3ccc([N+](=O)[O-])cc3c1=O)C(=O)c1ccccc1-2`, the Ratio is below 1.
Turning to `[N-]=[N+]=NCCCn1c2c(c3ccc([N+](=O)[O-])cc3c1=O)C(=O)c1ccccc1-2`, the Ratio was below 1.
`COC(=O)CCC(=O)Nc1ccc2c3c(n(CCCN)c(=O)c2c1)-c1ccccc1C3=O`: the Ratio is below 1.
The same measure, in the same setting: the figure for `COC(=O)c1ccc2c3c(n(C)c(=O)c2c1)-c1ccccc1C3=O` is below 1; for `Cc1ccc2c3c(n(C)c(=O)c2c1)-c1ccccc1C3=O` it is below 1; for `Cn1c2c(c3ccccc3c1=O)C(=O)c1ccccc1-2` it is below 1.
For `CN(C)c1ccc2c3c(n(CCCNC(=O)OC(C)(C)C)c(=O)c2c1)-c1ccccc1C3=O`, the Ratio is below 1.
Same read-out and setting: the figure for `NC(=O)CCn1c2c(c3ccccc3c1=O)C(=O)c1ccccc1-2` is below 1; for `CC(=O)NCCCn1c2c(c3ccc([N+](=O)[O-])cc3c1=O)C(=O)c1ccccc1-2` it is below 1; for `N#Cc1ccc2c3c(n(CCCN4CCOCC4)c(=O)c2c1)-c1ccccc1C3=O` it is below 1.
The same measure, in the same setting: to `CNc1ccc2c3c(n(CCCNC(=O)OC(C)(C)C)c(=O)c2c1)-c1ccccc1C3=O` belongs below 1.
`O=C1c2ccccc2-c2c1c1ccc([N+](=O)[O-])cc1c(=O)n2CCCCl`: the Ratio was below 1.
The same measure, in the same setting: the figure for `COC(=O)CCCC(=O)Nc1ccc2c3c(n(C)c(=O)c2c1)-c1ccccc1C3=O` is below 1; for `Cn1c2c(c3ccc(C(N)=O)cc3c1=O)C(=O)c1ccccc1-2` it is below 1; for `COC(=O)CCn1c2c(c3ccc(Br)cc3c1=O)C(=O)c1ccccc1-2` it is below 1.
For the compound `NCCCn1c2c(c3ccc(NC(=O)CC(=O)O)cc3c1=O)C(=O)c1ccccc1-2`, the Ratio was below 1.
On the same count and under the same terms, to `Cn1c2c(c3ccc([N+](=O)[O-])cc3c1=O)C(=O)c1ccccc1-2` belongs below 1; to `O=C1c2ccccc2-c2c1c1ccccc1c(=O)n2CCCO`, below 1; to `COc1ccc2c(c1)C(=O)c1c-2n(CCCN)c(=O)c2cc(OC)c(OC)cc12`, below 1.
Take `NC(=O)CCn1c2c(c3ccc([N+](=O)[O-])cc3c1=O)C(=O)c1ccccc1-2`: the Ratio was below 1.
Take `CC(=O)Nc1ccc2c3c(n(CCCN=[N+]=[N-])c(=O)c2c1)-c1ccccc1C3=O`: the Ratio is below 1.
On to `Cn1c2c(c3ccc(NCC(=O)O)cc3c1=O)C(=O)c1ccccc1-2`, for which the Ratio is below 1.
The same measure, in the same setting: the figure for `CCOC(CCn1c2c(c3ccc([N+](=O)[O-])cc3c1=O)C(=O)c1ccccc1-2)OCC` is below 1.
